# Experimental data collected from several papers.
# Target: Rho-associated protein kinase 1 (ROCK1, Homo sapiens, UniProt Q13464)
SMILES,assay,conditions,measurement,value
Cn1cc(-c2cccc(N3CCc4c(sc5c4CC(C)(C)C5)C3=O)c2CO)cc(Nc2ccncn2)c1=O,"enzyme activity, inhibitor",1 µM,inhibition,1%
CC(C)(C)c1cc(C=C(C#N)C#N)cc(Br)c1O,"enzyme activity, inhibitor",0.5 µM,remaining activity,82.9%
Cn1cncc1[C@](O)(COc1ccc(C#N)cc1-c1ccc(OC(F)(F)F)cc1)c1ccc(C#N)cc1,"cell-free assay, competition with immobilised ligand",1 µM,remaining binding,100%
COc1ncccc1-c1cnn2ccc(N3CCN(C(=O)OC(C)C)CC3)nc12,"binding, competition with immobilised ligand",1 µM,remaining binding,95%
N#CC1(c2ccccn2)CCN(Cc2cc(C(=O)O)c(=O)n3ccccc23)CC1,"cell-free assay, competition with immobilised ligand",1 µM,remaining binding,86%
Nc1ncc(-c2nc(N3CCOCC3)nc(N3CCOCC3)n2)c(C(F)F)n1,"binding, competition with immobilised ligand",10 µM,remaining binding,99%
COc1cc(Nc2ncc(F)c(Nc3ccc4c(n3)NC(=O)C(C)(C)O4)n2)cc(OC)c1OC,binding,10 µM,inhibition,86%
C#Cc1n[nH]c2c(-c3cn([C@@H](C)c4ccccn4)c(=O)[nH]c3=O)cc(F)cc12,"enzyme activity, inhibitor",0.1 µM,inhibition,6.5%
Cn1cc(-c2cc(F)cc(N3CCn4c(cc5c4CCCC5)C3=O)c2CO)cc(Nc2ccc(N3CCN(C4COC4)CC3)cn2)c1=O,"enzyme activity, inhibitor",0.1 µM,inhibition,0%
O=c1[nH]c2ccccc2n1C1CCN(Cc2ccc(-c3[nH]c4cc5ncnc5cc4nc3-c3ccccc3)cc2)CC1,cell-free assay,0.5 µM,remaining signal,101%
